Measurements: ChEMBL document CHEMBL1287738, “Synthesis and biological evaluation of retinoid-chalcones as inhibitors of colon cancer cell growth” (Bioorg Med Chem Lett, 2010)

Tested on: HT-29
Test: Growth inhibition of human HT-29 cell
Assay type: functional, cell-based
Summary of the method: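 Human colon carcinoma HT-29 cells (Apc-null, wild-type β-catenin) incubated with varying concentrations of each compound for 3 days at 37°C; growth inhibition measured.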

N#Cc1ccc(/C=C/C(=O)c2ccccc2)cc1 showed an IC50 of 3.7 µM.
